Measurements from ChEMBL document CHEMBL1821578, “Bioactive A-type proanthocyanidins from Cinnamomum cassia” (J Nat Prod, 2011).

Columns and labels:
[1] = target: T1, Prostaglandin G/H synthase 2 (Homo sapiens) (UniProt P35354); assay: Inhibition of human recombinant COX2 expressed in Sf9 cells at 10 ug/mL
T1 sequence (whole entry): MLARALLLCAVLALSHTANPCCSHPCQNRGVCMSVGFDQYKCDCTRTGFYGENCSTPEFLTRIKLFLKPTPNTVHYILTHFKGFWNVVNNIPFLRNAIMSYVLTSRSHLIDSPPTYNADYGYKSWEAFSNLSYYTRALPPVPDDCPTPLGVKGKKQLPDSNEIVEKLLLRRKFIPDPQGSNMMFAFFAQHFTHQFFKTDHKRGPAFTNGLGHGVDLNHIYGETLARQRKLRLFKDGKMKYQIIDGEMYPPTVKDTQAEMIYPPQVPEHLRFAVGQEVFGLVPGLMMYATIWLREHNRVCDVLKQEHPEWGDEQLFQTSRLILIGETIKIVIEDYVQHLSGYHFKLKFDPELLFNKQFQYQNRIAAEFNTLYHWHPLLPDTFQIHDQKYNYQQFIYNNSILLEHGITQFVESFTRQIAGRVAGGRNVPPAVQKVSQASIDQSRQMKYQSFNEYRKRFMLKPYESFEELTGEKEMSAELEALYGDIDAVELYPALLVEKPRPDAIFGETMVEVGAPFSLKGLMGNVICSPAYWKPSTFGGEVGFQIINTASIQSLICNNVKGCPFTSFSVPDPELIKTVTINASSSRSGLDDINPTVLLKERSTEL
How it was run: (§1)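 Enzyme: human recombinant COX-2 produced in Sf9 cells, assayed by a previously published procedure. Each compound was run in triplicate at three log-spaced levels (10, 100 and 1000 μg/mL). Inhibition of enzyme activity is the read-out.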

[2] = target: T1, Prostaglandin G/H synthase 2 (Homo sapiens); assay: Inhibition of human recombinant COX2 expressed in Sf9 cells at 100 ug/mL; how it was run: as §1
[3] = target: T1, Prostaglandin G/H synthase 2 (Homo sapiens); assay: Inhibition of human recombinant COX2 expressed in Sf9 cells at 1000 ug/mL; how it was run: as §1

Compound	inhibition [1]	inhibition [2]	inhibition [3]
Oc1cc(O)c2c(c1)O[C@H](c1ccc(O)c(O)c1)[C@H](O)[C@H]2c1c(O)c2c(c3c1O[C@]1(c4ccc(O)c(O)c4)Oc4cc(O)cc(O)c4[C@H]3[C@H]1O)O[C@H](c1ccc(O)c(O)c1)[C@H](O)[C@H]2c1c(O)cc(O)c2c1O[C@H](c1ccc(O)c(O)c1)[C@@H](O)C2 (mixture of isomers)	38%	52%	97%
Oc1cc(O)c2c(c1)O[C@@]1(c3ccc(O)c(O)c3)Oc3cc(O)c4c(c3[C@@H]2[C@H]1O)O[C@H](c1ccc(O)c(O)c1)[C@H](O)[C@H]4c1c(O)cc(O)c2c1O[C@H](c1ccc(O)c(O)c1)[C@H](O)C2 (mixture of isomers)	19%	27%	86%
Oc1cc(O)c2c(c1)O[C@@]1(c3ccc(O)c(O)c3)Oc3cc(O)c4c(c3[C@@H]2[C@H]1O)O[C@H](c1ccc(O)c(O)c1)[C@H](O)[C@H]4c1c(O)cc(O)c2c1O[C@H](c1ccc(O)c(O)c1)[C@@H](O)C2 (mixture of isomers)	2%	44%	95%
Oc1cc(O)c2c(c1)O[C@H](c1ccc(O)c(O)c1)[C@H](O)[C@H]2c1c(O)c2c(c3c1O[C@]1(c4ccc(O)c(O)c4)Oc4cc(O)cc(O)c4[C@H]3[C@H]1O)O[C@H](c1ccc(O)c(O)c1)[C@H](O)[C@H]2c1c(O)cc(O)c2c1O[C@H](c1ccc(O)c(O)c1)[C@H](O)C2 (mixture of isomers)	14%	86%	94%
